Tests used:
RAW264.7 [1] = assay: Cell viability of LPS-stimulated mouse RAW264.7 cells after 24 hrs by MTT assay; assay type: functional; set-up: concentration or dose not given beside the values
In short: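 Cells cultured as for the nitrite assay (DMEM/10% FBS, medium renewed at 24 h) and exposed to compounds at 0–20 µg/mL plus LPS 1 µg/mL for 24 h. MTT (5 mg/mL stock in PBS, 10 µL per 100 µL culture) added for 4 h at 37 °C, formazan dissolved in DMSO, read at 550 nm; untreated cells set as 100%. Mean ± SD, three experiments in triplicate.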

RAW264.7 [2] = assay: Antiinflammatory activity in mouse RAW264.7 cells assessed as inhibition of LPS-induced NO production by measuring nitrite level after 24 hrs; assay type: functional
In short: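 RAW264.7 cells in DMEM with 10% heat-inactivated FBS, 37 °C, 5% CO2, 96-well; medium renewed after 24 h, then compounds (0, 1, 5, 10 or 20 µg/mL) added with LPS 1 µg/mL for 24 h. Supernatant mixed 1:1 with Griess reagent, 10 min room temperature, nitrite read at 540 nm. Mean ± SD of three experiments, each in triplicate.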

Row | Structure (SMILES) | Activity (RAW264.7 [1]) | Activity (RAW264.7 [2])
1 | CC(C)=CCOc1ccc(C2=C(CC(C)C)C(=O)OC2=O)cc1 | 67.9% | 20.8 µM
2 | CC(C)=CCOc1ccc(C2=C(CC(C)C)C(=O)NC2=O)cc1 | 69.1% | 10.6 µM
3 | CC(C)=CCOc1ccc(C2=C(CC(C)C)C(=O)N(O)C2=O)cc1 | 86.8% | 18.3 µM
4 | CC(C)CC1=C(c2ccc(O)cc2)C(=O)N(O)C1=O [ANTROCINNAMOMIN B] | 82.2% | 18 µM
5 | CC(C)CC1=C(c2ccc(O)cc2)C(=O)OC1=O [ANTROCINNAMOMIN C] | 76.3% | 21.8 µM
6 | CC(C)=CCOc1ccc(C2=C(CC(C)C)C(O)OC2=O)cc1 (centres undefined) [ANTROCINNAMOMIN D] | 88.2% | 20 µM
7 | CC(=O)ON1C(=O)C(CC(C)C)=C(c2ccc(OCC=C(C)C)cc2)C1=O [ANTROCINNAMOMINS A] | 91.1% | 12.5 µM
